The sample as a whole holds a higher share of hits than the screen did.
Lmaj promast = reduces viability of Leishmania major promastigotes | resazurin fluorescence viability | inhibition, % at 10 µM | actives 9% (n = 200,000) | AID 1063; in the data active means inhibition above about 50%;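 further: promastigotes grown with compound for 44 hours at 28 °C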
S1P4 agonist = agonists of human S1P4 receptor. O95977. S1P4-expressing cell line, agonist reporter assay. activation, % at 4.98 µM. actives 0.35% (n = 220,000). AID 1509; in the data active means activation above about 11%;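 further: 0% = DMSO vehicle and 100% = reference agonist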
Mdm2 ligase inh = blocks human Mdm2 ubiquitin ligase activity; cell-based MDM2 ubiquitination luciferase reporter, 2 h; 0 = plate control, 100 = twice control, blank-subtracted; signal enhancement, % at 5 µM; actives 0.11% (n = 210,000);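 active means signal enhancement of 30% or more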;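 further: luminescence tracks abundance of the self-degrading MDM2-luciferase fusion protein; higher signal means inhibition of MDM2 E3 ligase activity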
Target sequence (Q00987 whole entry, looked up, the tested form may be a part): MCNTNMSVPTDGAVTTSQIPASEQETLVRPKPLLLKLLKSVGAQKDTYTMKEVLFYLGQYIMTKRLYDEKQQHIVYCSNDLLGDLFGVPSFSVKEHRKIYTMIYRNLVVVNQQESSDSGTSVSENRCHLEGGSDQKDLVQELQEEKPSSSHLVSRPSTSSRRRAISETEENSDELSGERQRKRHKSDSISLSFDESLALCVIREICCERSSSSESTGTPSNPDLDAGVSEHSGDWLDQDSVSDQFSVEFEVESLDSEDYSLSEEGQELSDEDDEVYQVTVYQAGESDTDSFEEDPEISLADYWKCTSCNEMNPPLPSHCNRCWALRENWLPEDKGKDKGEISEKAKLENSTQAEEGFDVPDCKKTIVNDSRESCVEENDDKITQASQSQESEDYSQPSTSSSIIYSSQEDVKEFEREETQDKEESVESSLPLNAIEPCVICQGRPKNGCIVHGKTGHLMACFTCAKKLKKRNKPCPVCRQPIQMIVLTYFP
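System: stable MDM2–luciferase fusion reporter cells / Input: 2000 cells seeded into each well / Schedule: 4 h settle plus 2 h compound, 37 °C / Compound: single-point 5 µM / Buffer or medium: cells held in DMEM / Benchmarks: control and blank well means / Evaluation: percent signal gain over controls, blank-subtracted / Measured by: luciferase luminescence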
S1P4 antagonist = antagonists of human S1P4 receptor; O95977; inhibition, % at 4.98 µM; actives 0.26% (n = 220,000); S1P4-expressing cells, antagonist mode, reporter read-out; AID 1510; in the data active means inhibition above about 29%;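 further: 0% = wells stimulated with agonist and 100% = vehicle wells without agonist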
S1P3 antagonist = S1P3 (human) receptor antagonism | Q99500 | CHO S1P3 NFAT-BLA reporter, FRET fluorescence, antagonist mode | actives 0.27% (n = 170,000) | inhibition, % at 4.98 µM | AID 485;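 active means inhibition above the plate cutoff, the mean inhibition of test wells on that plate plus 3 SD, cut at about 28% in these data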;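 further: cells challenged with S1P at its EC80 of 0.8 µM; blue over green emission ratio from cleaved BLA substrate after 4 h stimulation; 0% = S1P-stimulated wells and 100% = unstimulated DMSO-only wells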
* marks the source's active call; other numbers are inactive results; / = no result shown.

SMILES	Lmaj promast	S1P4 agonist	Mdm2 ligase inh	S1P4 antagonist	S1P3 antagonist
CCOCCCN(Cc1ccco1)C(=O)c1cc2c(=O)[nH]c3ccc(C)cc3c2s1	73*	0	-11	-1	/
Cc1[nH]n2c(=O)c3c(nc2c1-c1ccccc1)CCC3	22	2	-9	-13	-20
O=C(NNC(=S)Nc1ccc(F)c(Cl)c1)c1ccccc1Br	-2	-1	-8	-17	6
CCC(C)NCCCOc1c(C)cc(C)cc1Br (stereo unspecified)	99*	1	-22	-17	1
CCn1c(=O)n(CC)c2cc(S(=O)(=O)NCCOc3ccccc3)c(C)cc21	99*	-2	-9	-11	7
O=C(CN1C(=O)COc2ccccc21)NCCN1CCC(Cc2ccccc2)CC1	67*	1	-17	-4	/
O=C(CC1S/C(=N\S(=O)(=O)c2ccccc2)N(c2ccccc2)C1=O)Nc1ccc(F)cc1 (stereo unspecified)	-7	1	8	-6	-2
Cc1cc(C(=O)NCCN2C(=O)S/C(=C\c3cccs3)C2=O)ccc1[N+](=O)[O-]	1	0	3	-15	0
Cc1onc(-c2ccccc2)c1C(=O)NC(=S)NNC(=O)c1ccc(O)cc1	0	2	-25	-6	4
COC(=O)c1ccc(Nc2cc(C)nc3ccccc23)cc1	/	1	-4	-5	-7
O=[N+]([O-])c1cc(C(F)(F)F)cc([N+](=O)[O-])c1NCCCN1CCOCC1	28	1	-19	0	-16
COc1ccc(S(=O)(=O)NCCCN2CCOCC2)c2ccccc12	92*	-1	7	-16	-10
COC(=O)c1c(NC(=O)c2ccccc2[N+](=O)[O-])sc2c1CC(C)(C)NC2(C)C	96*	1	11	-12	0
O=C1c2cccc(OCC(=O)N3CCCc4ccccc43)c2CCN1Cc1ccc(F)cc1	95*	-1	-16	-6	8
COC(=O)c1cc(CSc2nnc(NC3CCCCC3)s2)oc1C	5	2	-18	-22	19
O=C1N/C(=N/O)S/C1=C/c1cccc([N+](=O)[O-])c1	-2	-1	-93	-4	-1
COc1cc(/C=N/N=C(N)N)ccc1OCc1ccc(Cl)cc1	101*	1	-28	-9	-7
Cc1cccc(Oc2sc(C(=O)c3ccccc3)c(N)c2C#N)c1	19	0	-13	-3	/
COc1ccc(C)c2sc(N(CCCN(C)C)C(=O)c3ccc(S(=O)(=O)N(C)C)cc3)nc12	74*	0	-2	2	-4
Nc1nc(Nc2ccccc2)nc2ccccc12	80*	0	-19	5	2
CN(C)c1ccc(NC2=C(Cl)C(=O)c3ccccc3C2=O)cc1	11	0	-7	-5	-49
CN(C)CC/C=C1\c2ccccc2COc2ccccc21	100*	1	/	-22	-12
CCCCN(CC)S(=O)(=O)c1ccc(C(=O)Nc2nnc(-c3ccccc3Cl)o2)cc1	99*	1	-5	-9	-31
CN(C)CCCNS(=O)(=O)c1ccc(Oc2ncc(C(F)(F)F)cc2Cl)cc1	95*	1	-9	-15	/
C/C(=N\Nc1cc(Cl)nc(C)n1)c1ccc(C)cc1	5	0	/	-17	/
SMILES	Lmaj promast	S1P4 agonist	Mdm2 ligase inh	S1P4 antagonist	S1P3 antagonist
CCc1ccccc1NC(=O)CSc1nc2n[nH]c(C)c2c(=N)n1-c1cccc(OC)c1	90*	-2	4	-11	/
Cc1ccc(C)c(N2CCN(CCCNC(=O)Cn3cccc3C(=O)c3ccccc3C)CC2)c1	93*	-2	-35	15	5
CCCCCC(=O)NC(=S)Nc1cccc(-c2nc3ncccc3o2)c1	/	-1	-5	-9	7
CC(C)c1ccc(NC(=O)Cn2cccc2C2=NC(c3ccccc3)CO2)cc1 (stereo unspecified)	87*	-1	-74	-30	-5
Cc1ccc(NC(=S)N(CCCN2CCCC(C)C2)Cc2ccco2)cc1C (stereo unspecified)	96*	-1	-3	-3	-12
CC(C)C(=O)Nc1ccc(C(=O)c2ccccc2)cc1	99*	-1	-6	-16	/
COc1ccc(/C(O)=C2/C(=O)C(=O)N(c3ncccn3)C2c2ccc(F)cc2)cc1 (stereo unspecified)	/	-1	-5	5	-4
Cc1[nH]n(C(N)=S)c(=O)c1N=Nc1ccc2ccccc2c1	8	1	-3	3	-12
CCCCCC(=O)NN=C1CCN(Cc2ccccc2)CC1	-4	1	-23	-23	-14
O=C(c1ccccc1)c1ccc(OCCCCN2CCCCC2)cc1	98*	-2	-4	-1	/
Cc1oc(-c2ccc(Cl)cc2)nc1CN1CCC(C(=O)N2CCN(c3ccccn3)CC2)CC1	/	/	/	/	-3
N#Cc1nc(COc2ccc(-c3ccccc3)cc2)oc1NCCCN1CCOCC1	64*	1	-19	12	10
O=C(COC(=O)c1ccc(CNS(=O)(=O)c2ccc(F)c(Cl)c2)cc1)NCC1CCCCC1	-7	-1	-7	-8	-6
COc1ccc(S(=O)(=O)NCC2CCCN(Cc3ccccc3C)C2)cc1 (stereo unspecified)	99*	1	-7	-3	4
FC(F)(F)COc1ccc(-c2nnc(SCc3ccccc3)o2)cn1	/	1	-3	-1	-5
COc1cc(NC(C(=O)Nc2cccc(C(C)=O)c2)c2ccccc2)cc(OC)c1OC (stereo unspecified)	13	0	-13	-16	-13
CN(C(=O)c1ccc(OC2CCN(CCc3ccccc3)CC2)cc1)C1CCCCC1	91*	0	-10	0	-3
C=CCn1c(=N)c(C#N)cc2c(=O)n3ccccc3nc21	28	0	-4	-25	/
CCOC(=O)c1[nH]c2ccc(F)cc2c1NC(=O)CN1CCN(C/C=C/c2ccccc2)CC1	99*	0	-3	-23	-9
COc1cc(C2NC(=S)NC3=C2CCc2ccccc23)cc(OC)c1OC (stereo unspecified)	4	0	/	4	0
CCn1c(COc2ccccc2)nnc1SCC(=O)c1cccc([N+](=O)[O-])c1	91*	0	-7	-5	/
CSc1ncccc1C(=O)OCC(=O)NC(C)C	-4	1	-8	-3	-27
COc1ccc(C(=O)c2oc3nc(C)cc(C)c3c2N)cc1	18	-3	-4	8	/
NNC(=O)C(Cc1c[nH]c2ccccc12)NC(=O)c1ccccc1 (stereo unspecified)	/	1	-10	2	3
CCCCCCn1c2c(c(=N)c3c1CCC3)CCC2	100*	0	-20	-2	-27
CC(C(O)c1ccc(O)cc1)N1CCC(Cc2ccccc2)CC1 (stereo unspecified)	96*	-1	-1	10	-2
Cc1ccc2c(c1)c(CC(=O)Nc1ccc(F)cc1)c(C(=O)O)n2C	-9	-4	-9	-14	/

High-throughput results as filed in PubChem.
